Test results reported in BindingDB's records for doi:10.1021/jm00399a033 (Schering-Plough, 1988).

Target: T1, Angiotensin-converting enzyme (Oryctolagus cuniculus, UniProt P12822)
T1 sequence (P12822 whole entry): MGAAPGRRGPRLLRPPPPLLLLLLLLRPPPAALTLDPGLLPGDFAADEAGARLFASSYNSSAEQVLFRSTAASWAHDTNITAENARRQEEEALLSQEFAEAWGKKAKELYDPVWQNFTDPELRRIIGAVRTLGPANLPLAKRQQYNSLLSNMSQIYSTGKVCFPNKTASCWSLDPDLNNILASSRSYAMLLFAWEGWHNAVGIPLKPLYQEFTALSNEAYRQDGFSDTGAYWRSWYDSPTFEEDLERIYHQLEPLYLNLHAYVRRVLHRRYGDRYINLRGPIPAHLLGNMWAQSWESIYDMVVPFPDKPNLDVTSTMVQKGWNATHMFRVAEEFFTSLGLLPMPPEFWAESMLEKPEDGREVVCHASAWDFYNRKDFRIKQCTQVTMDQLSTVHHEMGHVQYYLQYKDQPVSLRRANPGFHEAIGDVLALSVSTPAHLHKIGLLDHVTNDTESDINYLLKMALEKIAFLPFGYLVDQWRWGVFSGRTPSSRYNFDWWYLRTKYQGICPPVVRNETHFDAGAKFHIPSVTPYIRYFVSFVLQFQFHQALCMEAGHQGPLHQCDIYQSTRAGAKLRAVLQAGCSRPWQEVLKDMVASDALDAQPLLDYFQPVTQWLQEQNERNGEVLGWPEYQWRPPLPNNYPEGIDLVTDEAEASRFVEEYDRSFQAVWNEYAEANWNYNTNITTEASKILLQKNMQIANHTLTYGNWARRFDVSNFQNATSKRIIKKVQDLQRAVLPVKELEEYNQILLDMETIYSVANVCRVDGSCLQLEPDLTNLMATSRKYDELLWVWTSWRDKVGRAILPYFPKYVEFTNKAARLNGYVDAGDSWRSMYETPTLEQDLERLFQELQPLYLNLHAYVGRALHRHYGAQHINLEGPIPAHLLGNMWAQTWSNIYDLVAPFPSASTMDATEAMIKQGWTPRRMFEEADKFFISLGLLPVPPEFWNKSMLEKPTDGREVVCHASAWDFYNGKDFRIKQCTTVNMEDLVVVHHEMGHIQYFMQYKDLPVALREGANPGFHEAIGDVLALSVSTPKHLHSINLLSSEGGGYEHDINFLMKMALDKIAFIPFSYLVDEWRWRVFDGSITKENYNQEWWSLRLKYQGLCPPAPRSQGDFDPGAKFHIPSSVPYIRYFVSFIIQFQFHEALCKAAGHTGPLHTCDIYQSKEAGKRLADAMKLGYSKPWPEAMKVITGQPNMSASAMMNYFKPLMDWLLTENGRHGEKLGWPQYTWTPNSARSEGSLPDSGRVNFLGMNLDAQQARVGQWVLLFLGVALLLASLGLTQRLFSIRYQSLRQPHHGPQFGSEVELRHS
Assay: In vitro inhibition of Angiotensin I converting enzyme with relative to captopril(=1)
Method in brief: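 Crude ACE from rabbit lung acetone powder extracted in 50 mM potassium phosphate pH 8.3, spun 40000g. Final assay: 100 mM phosphate pH 8.3, 300 mM NaCl, 5 mM hippuryl-His-Leu; enzyme added last, 30 min at 37 °C, stopped with HCl. Hippuric acid extracted into EtOAc, dried, redissolved in water, read by absorbance.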

## O=C(O)[C@@H]1CCCN1C(=O)CCS
  IC50: 200 nM
